Measurements published in ChEMBL document CHEMBL1129630, “Synthesis and structure-activity relationships of retinoid X receptor selective diaryl sulfide analogs of retinoic acid” (J Med Chem, 1996).
pEC50, pKd: −log10 of the molar value.

Columns and labels:
[1] = target: T1, Retinoic acid receptor RXR-alpha (Mus musculus, UniProt P28700); assay: Dissociation constant for binding to Retinoid X receptor alpha
T1 sequence (P28700 whole entry): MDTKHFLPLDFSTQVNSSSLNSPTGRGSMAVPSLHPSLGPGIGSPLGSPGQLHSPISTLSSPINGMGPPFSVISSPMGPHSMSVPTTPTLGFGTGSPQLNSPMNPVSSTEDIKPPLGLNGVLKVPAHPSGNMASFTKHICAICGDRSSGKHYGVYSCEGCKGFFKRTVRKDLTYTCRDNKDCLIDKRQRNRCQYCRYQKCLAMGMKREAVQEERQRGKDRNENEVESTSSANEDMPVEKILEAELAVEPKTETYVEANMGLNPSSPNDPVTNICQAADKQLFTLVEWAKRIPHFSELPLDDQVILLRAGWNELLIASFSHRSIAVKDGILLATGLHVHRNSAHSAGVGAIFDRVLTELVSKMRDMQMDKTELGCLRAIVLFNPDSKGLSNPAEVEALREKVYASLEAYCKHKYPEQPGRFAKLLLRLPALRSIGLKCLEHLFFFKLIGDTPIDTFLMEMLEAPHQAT

[2] = target: T2, Retinoic acid receptor beta (Homo sapiens, UniProt P10826); assay: Transcriptional activation of Retinoic acid receptor RAR beta;NA=not active; parameters: species or system Cercopithecidae
T2 sequence (P10826 whole entry): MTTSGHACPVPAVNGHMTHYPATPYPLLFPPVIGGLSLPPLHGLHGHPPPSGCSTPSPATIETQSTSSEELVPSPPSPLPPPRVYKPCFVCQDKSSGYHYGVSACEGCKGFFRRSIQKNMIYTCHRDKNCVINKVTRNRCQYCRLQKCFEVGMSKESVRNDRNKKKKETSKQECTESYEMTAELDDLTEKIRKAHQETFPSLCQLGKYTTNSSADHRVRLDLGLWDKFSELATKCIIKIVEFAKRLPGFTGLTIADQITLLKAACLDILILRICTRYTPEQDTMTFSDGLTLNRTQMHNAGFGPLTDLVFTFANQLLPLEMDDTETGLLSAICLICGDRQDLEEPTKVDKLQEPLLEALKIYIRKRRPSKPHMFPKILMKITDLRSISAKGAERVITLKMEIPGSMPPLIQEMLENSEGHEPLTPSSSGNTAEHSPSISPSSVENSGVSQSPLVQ
How it was run: (§1)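 CV-1 cells transiently cotransfected with the receptor construct and a reporter gene, with induced transcription measured. Activity is normalized to all-trans RA. EC50 is the concentration giving 50% of maximal observed response, from a single experiment in triplicate.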

[3] = target: T3, Retinoic acid receptor alpha (Homo sapiens, UniProt P10276); assay: Transcriptional activation of Retinoic acid receptor RAR alpha;NA=not active; parameters: species or system Cercopithecidae; how it was run: as §1
T3 sequence (P10276 whole entry): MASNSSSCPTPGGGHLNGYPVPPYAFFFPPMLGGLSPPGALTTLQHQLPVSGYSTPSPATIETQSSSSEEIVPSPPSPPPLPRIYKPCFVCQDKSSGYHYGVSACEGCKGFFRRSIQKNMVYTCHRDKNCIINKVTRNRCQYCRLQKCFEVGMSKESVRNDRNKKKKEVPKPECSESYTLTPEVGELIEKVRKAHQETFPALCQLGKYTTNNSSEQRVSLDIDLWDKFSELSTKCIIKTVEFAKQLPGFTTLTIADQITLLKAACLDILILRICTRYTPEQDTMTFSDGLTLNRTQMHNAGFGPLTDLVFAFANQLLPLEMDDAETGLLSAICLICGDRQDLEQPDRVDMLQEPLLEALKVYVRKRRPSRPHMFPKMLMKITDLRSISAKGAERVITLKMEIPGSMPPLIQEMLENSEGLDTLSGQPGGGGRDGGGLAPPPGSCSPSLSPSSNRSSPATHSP

[4] = target: T4, Retinoic acid receptor RXR-beta (Homo sapiens, UniProt P28702); assay: Transcriptional activation of Retinoid X receptor RXR beta; parameters: species or system Cercopithecidae
T4 sequence (P28702 whole entry): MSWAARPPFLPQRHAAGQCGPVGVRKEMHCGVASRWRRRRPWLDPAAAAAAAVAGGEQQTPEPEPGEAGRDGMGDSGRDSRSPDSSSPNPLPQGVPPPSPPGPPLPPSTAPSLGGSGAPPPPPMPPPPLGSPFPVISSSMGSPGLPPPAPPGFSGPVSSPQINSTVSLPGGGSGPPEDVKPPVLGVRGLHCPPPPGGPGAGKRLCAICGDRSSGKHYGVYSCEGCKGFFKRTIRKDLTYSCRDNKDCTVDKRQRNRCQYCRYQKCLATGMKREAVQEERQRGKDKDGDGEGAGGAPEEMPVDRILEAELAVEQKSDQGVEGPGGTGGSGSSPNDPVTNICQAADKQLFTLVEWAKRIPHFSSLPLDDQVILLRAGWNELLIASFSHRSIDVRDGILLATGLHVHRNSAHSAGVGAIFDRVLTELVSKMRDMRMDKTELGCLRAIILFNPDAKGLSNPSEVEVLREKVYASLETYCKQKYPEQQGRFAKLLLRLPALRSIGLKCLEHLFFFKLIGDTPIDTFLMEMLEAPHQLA
How it was run: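 CV-1 cells transiently cotransfected with the receptor construct and a reporter gene, with induced transcription measured. Activity is normalized to all-trans RA.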

[5] = target: T5, Retinoic acid receptor RXR-gamma (Mus musculus, UniProt P28705); assay: Dissociation constant for binding to Retinoid X receptor gamma
T5 sequence (P28705 whole entry): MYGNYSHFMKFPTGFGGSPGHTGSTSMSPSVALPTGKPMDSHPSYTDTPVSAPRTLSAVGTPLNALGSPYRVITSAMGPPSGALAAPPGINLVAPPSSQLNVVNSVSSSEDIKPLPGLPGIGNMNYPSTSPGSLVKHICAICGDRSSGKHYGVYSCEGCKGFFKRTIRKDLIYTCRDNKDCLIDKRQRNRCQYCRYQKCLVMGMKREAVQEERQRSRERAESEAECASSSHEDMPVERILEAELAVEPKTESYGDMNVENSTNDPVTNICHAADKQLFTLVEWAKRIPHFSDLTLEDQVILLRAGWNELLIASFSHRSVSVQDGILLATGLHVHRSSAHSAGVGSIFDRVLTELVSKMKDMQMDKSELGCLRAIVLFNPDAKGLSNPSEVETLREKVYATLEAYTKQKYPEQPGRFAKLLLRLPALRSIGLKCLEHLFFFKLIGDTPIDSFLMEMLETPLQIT
How it was run: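 Competitive binding assays against each receptor subtype, with Kd values taken from competition.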

Row | Structure (SMILES) | pKd [1] | EC50 [2] | EC50 [3] | pEC50 [4] | pKd [5]
1 | Cc1cc2c(cc1Sc1ccc(C(=O)O)cn1)C(C)(C)CCC2(C)C | 7.49 | Not Active | Not Active |  | 
2 | Cc1cc2c(cc1Sc1ncc(C(=O)O)s1)C(C)(C)CCC2(C)C | 6.00 | Not Active | Not Active | 5.89 | 6.00
3 | Cc1cc2c(cc1S(=O)(=O)c1ccc(C(=O)O)cc1)C(C)(C)CCC2(C)C | 5.60 | Not Active | Not Active |  | 5.40
4 | Cc1cc2c(cc1[S+]([O-])c1ccc(C(=O)O)cc1)C(C)(C)CCC2(C)C (stereo not drawn) | < 5.00 | Not Active | Not Active | 5.52 | < 5.00

More lines, in order of rising pKd [1], values ahead:

Row | pKd [1] | EC50 [2] | EC50 [3] | pEC50 [4] | pKd [5] | Structure (SMILES)
5 | 5.41 |  | Not Active |  |  | CC1(C)CCC(C)(C)c2cc(Sc3ccc(C(=O)O)cc3)ccc21
6 | 6.53 | Not Active | Not Active | 6.52 |  | Cc1cc2c(cc1Sc1ccc(C(=O)O)cc1)C(C)(C)CCC2(C)C
